5 compounds from ChEMBL document CHEMBL1124847, “Synthesis and antiviral activity of metabolites of rimantadine” (1990) can be followed below.

Converted amounts (≈) assume the structure as drawn.

Holding throughout (format): functional
Holding throughout (conditions): Canis lupus familiaris, read-out: ID50 (the source's name)

For experiment [1], the system named is MDCK. Put plainly: Antiviral activity against influenza A virus (Mississippi) in Madin Darby canine kidney (MDCK) cell culture. In outline:
(§1)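 Confluent MDCK monolayers were given compound in serial 2-fold dilutions, then infected with 100 TCID50 of virus and incubated at 35 °C for 48 h. Cells were fixed, stained and scored microscopically for cytopathic effect. The dose giving 50% inhibition of CPE was read when infected controls just reached 100% CPE, in ng/mL, as the mean ± SD of at least three determinations.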

Experiment [2] relates to MDCK. Briefly: Antiviral activity against influenza A virus (NY/83/5) in Madin Darby canine kidney (MDCK) cell culture. The gist of the method: as §1
The subject of experiment [3] is MDCK. Put plainly: Antiviral activity against influenza A virus (Taiwan) in Madin Darby canine kidney (MDCK) cell culture. In outline:
as §1

Take `CC(N)C12CC3CC(CC(C3)C1O)C2` (stereo not given): the results for the IC50 in the experiment with MDCK [1], in the experiment with MDCK [2] and in the experiment with MDCK [3] were 0.15 µg/mL (≈ 0.768 µM), 0.101 µg/mL (≈ 0.517 µM) and 0.16 µg/mL (≈ 0.819 µM), respectively.
For `CC(N)C12CC3CC(C1)C(O)C(C3)C2` (stereo not given), in that order: 3.4 µg/mL (≈ 17.4 µM), 0.804 µg/mL (≈ 4.12 µM) and 1.5 µg/mL (≈ 7.68 µM).
`CC(N)C12CC3CC(CC(O)(C3)C1)C2` (stereo not given) [3-HYDROXYRIMANTADINE]: the values for the IC50 in the experiment on MDCK [1], in the experiment on MDCK [2] and in the experiment with MDCK [3] were 6.7 µg/mL (≈ 34.3 µM), 4 µg/mL (≈ 20.5 µM) and 5.4 µg/mL (≈ 27.6 µM), respectively.
For `NC12CC3CC(CC(C3)C1)C2` [AMANTADINE], the IC50 in the experiment on MDCK [1] was 0.113 µg/mL (≈ 0.747 µM); with MDCK [2] it was 0.08 µg/mL (≈ 0.529 µM); in the experiment with MDCK [3], 0.116 µg/mL (≈ 0.767 µM).
For `CC(N)C12CC3CC(CC(C3)C1)C2` (stereo not given) [RIMANTADINE], in that order: 0.021 µg/mL (≈ 0.117 µM), 0.012 µg/mL (≈ 0.0669 µM) and 0.0098 µg/mL (≈ 0.0547 µM).
